Experimental findings from ChEMBL document CHEMBL1146064, “Design, synthesis, and biological evaluation of semicarbazide-sensitive amine oxidase (SSAO) inhibitors with anti-inflammatory activity” (J Med Chem, 2006) are described below.

The target in data set [1] is T1, Amine oxidase [copper-containing] 3 (Rattus norvegicus, UniProt O08590).
T1 sequence (O08590 whole entry): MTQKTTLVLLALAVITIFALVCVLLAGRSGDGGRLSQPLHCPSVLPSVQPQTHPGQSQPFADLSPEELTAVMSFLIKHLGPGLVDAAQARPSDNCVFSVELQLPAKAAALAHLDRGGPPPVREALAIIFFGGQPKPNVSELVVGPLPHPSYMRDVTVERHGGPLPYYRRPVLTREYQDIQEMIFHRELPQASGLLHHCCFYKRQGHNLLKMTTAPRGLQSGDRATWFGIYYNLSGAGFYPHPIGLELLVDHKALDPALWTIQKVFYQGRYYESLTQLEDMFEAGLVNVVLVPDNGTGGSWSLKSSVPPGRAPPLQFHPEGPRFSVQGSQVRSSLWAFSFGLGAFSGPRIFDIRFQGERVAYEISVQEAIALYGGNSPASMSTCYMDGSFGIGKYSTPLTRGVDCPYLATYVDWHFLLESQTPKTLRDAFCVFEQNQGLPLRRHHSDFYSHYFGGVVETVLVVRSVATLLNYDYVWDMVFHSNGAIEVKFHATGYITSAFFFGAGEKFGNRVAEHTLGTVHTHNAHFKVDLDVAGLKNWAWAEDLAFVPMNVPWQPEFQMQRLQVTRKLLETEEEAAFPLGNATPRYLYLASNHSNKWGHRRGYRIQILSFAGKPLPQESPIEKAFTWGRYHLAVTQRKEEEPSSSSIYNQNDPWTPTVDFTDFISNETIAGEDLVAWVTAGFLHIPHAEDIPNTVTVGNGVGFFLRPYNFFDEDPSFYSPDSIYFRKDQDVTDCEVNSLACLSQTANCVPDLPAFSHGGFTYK
The data set can be described thus: Inhibition of SSAO in rat lung. The method in brief: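 Enzyme source is a rat lung homogenate: tissue homogenized 1:20 (w/v) in 10 mM potassium phosphate pH 7.8, then spun at 10000g for 10 min at 4 °C. Reaction stopped with citric acid, toluene/ethyl acetate extract counted by scintillation. IC50 taken from background-corrected dose-response curves (10^-3 to 10^-10 M).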

For data set [2], the target named is T2, Amine oxidase [flavin-containing] B (Homo sapiens, UniProt P27338).
T2 sequence (P27338 whole entry): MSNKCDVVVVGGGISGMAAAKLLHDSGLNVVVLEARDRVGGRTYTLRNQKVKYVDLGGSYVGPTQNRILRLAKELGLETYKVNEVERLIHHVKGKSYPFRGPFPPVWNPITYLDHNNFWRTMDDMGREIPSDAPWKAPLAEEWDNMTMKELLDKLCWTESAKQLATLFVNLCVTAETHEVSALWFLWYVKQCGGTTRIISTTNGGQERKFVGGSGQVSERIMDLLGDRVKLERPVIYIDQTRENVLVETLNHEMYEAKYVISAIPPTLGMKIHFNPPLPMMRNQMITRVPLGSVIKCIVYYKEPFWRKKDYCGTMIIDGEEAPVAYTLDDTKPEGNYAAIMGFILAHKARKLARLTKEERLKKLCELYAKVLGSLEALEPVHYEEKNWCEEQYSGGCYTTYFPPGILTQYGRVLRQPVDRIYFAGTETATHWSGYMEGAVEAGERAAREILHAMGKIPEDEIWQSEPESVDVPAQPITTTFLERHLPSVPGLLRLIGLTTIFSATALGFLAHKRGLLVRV
The data set can be described thus: Inhibition of recombinant human MAO-B.

Data set [3] addresses T3, Amine oxidase [flavin-containing] A (Homo sapiens, UniProt P21397).
T3 sequence (P21397 whole entry): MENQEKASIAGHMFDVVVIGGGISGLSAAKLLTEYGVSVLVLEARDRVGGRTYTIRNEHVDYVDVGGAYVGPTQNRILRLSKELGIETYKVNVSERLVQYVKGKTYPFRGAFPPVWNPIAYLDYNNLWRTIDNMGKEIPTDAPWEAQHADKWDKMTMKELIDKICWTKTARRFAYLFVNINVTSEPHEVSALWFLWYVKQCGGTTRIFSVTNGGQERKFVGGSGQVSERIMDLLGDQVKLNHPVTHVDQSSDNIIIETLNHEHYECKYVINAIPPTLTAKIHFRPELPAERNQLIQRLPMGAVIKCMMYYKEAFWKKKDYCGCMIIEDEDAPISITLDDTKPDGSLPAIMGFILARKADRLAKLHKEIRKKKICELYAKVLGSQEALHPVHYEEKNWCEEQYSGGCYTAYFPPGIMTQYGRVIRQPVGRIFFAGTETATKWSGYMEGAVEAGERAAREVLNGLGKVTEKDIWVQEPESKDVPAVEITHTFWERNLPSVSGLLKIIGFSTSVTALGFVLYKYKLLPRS
The data set can be described thus: Inhibition of recombinant human MAO-A. A digest of the protocol: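 Recombinant human MAO-A measured with a coupled colorimetric assay. IC50 fitted from inhibition curves over 10^-3 to 10^-10 M inhibitor.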

A short description of data set [4]: Tmax in Sprague-Dawley rat at 5 mg/kg, po. Also on record: dose 5 mg/kg, route oral. It counts as ADME, organism-based. The note with it: in vivo. The method in brief: (§1)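 Single oral dose of 5.0 mg/kg given to cannulated female Sprague Dawley rats, then plasma concentrations followed over time. Parameters come from noncompartmental analysis and are reported as mean ± SD (n = 3).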

Data set [5] is described as follows: Cmax in Sprague-Dawley rat at 5 mg/kg, po. Also on record: dose 5 mg/kg, route oral. In kind it is ADME, organism-based. Conditions: in vivo. A digest of the protocol: as §1
The nature of data set [6]: AUC (infinity) in Sprague-Dawley rat at 5 mg/kg, po. It counts as ADME, organism-based. Set-up: time infinity, dose 5 mg/kg, route oral. The note with it: plasma. The method in brief:
as §1

The nature of data set [7]: Half life in Sprague-Dawley rat at 5 mg/kg, po. It counts as ADME, organism-based. Set-up: dose 5 mg/kg, route oral. The note with it: in vivo. A digest of the protocol:
as §1

Data set [8] can be described thus: AUC in Sprague-Dawley rat at 5 mg/kg, po. It counts as ADME, organism-based. Set-up: dose 5 mg/kg, route oral. Conditions: plasma. The method in brief:
as §1

In general, IC50 refers to the concentration needed to halve the response being measured. Regarding `C=C(CNN)c1ccccc1C`, the IC50 is 4 nM in data set [1], 90 µM in data set [2] and 2000 nM in data set [3].

In the case of `C=C(CN(N)CC)c1ccc(F)cc1`, in data set [1], the IC50 came out at 630 nM.

As for `C=C(CNNCC)c1ccc(F)cc1`, the IC50 in data set [1] stood at 2.3 nM.

A word on the Tmax: it is the time from dosing to the highest level. The term Cmax denotes the highest concentration seen after dosing. For orientation: AUC(0-inf) means total exposure, with the tail of the curve extrapolated. As usually defined, the half-life is the time in which the quantity being followed falls by half. Higher therefore signals slow decline. A word on the AUC: it is the area under the concentration-time curve, a measure of exposure. `C=C(CNN)c1ccccc1.Cl`: in data set [4], the Tmax was 30 min. This compound returned a Cmax in data set [5] of 366 ng/mL. Also, the AUC(0-inf) in data set [6] is 3310 ng·h/mL. The compound further had a half-life in data set [7] of 677 min. In addition, the IC50 in data set [1] worked out at 2 nM; in data set [2], 71 µM; in data set [3], 1300 nM. For the same compound, in data set [8], the AUC is 1340 ng·h/mL.

For `C=C(CN(N)Cc1ccccc1)c1ccc(F)cc1`, the IC50 in data set [1] was over 1000 nM.

In the case of `C=C(CNNC)c1ccc(F)cc1`, in data set [1], the IC50 was 1.7 nM.

Consider `C=C(CN(C)N)c1ccc(F)cc1`, for which the IC50 in data set [1] was determined as 240 nM.

`C=C(CNNCc1ccccc1)c1ccc(F)cc1` showed an IC50 in data set [1] of over 1000 nM.

Take `NNC/C(=C/F)c1ccccc1`: in data set [1], 5 nM corresponded to half-maximal inhibition (IC50).

For the compound `C=C(CNN)c1ccc(F)cc1`, the IC50 in data set [1] stood at 6.1 nM; in data set [3] it was 6000 nM.

`C=C(CN(N)C(C)C)c1ccc(F)cc1`: half-maximal inhibition in data set [1] (IC50) required 420 nM.

`C=C(CNNC(C)C)c1ccc(F)cc1`: the IC50 in data set [1] was over 1000 nM.

Regarding `C=C(CNN)c1ccc(Cl)cc1`, inhibition in data set [1] was half-maximal at 3 nM (IC50).
